Assay results as given in ChEMBL document CHEMBL4261600 (Eur J Med Chem, 2018).
The source made the active and inactive calls.

Legend:
[1] = target: T1, Cyclin-dependent kinase 9 (Homo sapiens, UniProt P50750); experiment: Inhibition of CDK9 in human MV4-11 cells assessed as decrease in phosphorylation at Thr 186 residues up to 3 uM after 2 hrs by immunoblotting analysis; type: cell-based
[2] = target: T1, Cyclin-dependent kinase 9; experiment: Inhibition of CDK9 in human HL60 cells assessed as decrease in RNA polymerase 2 phosphorylation at Ser 2 residues in CTD domain after 2 hrs by immunoblotting analysis; type: cell-based
HL-60 = experiment: Induction of apoptosis in human HL60 cells assessed as decrease in MCL-1 level after 2 hrs by immunoblotting analysis; type: functional, cell-based
[3] = Tmax in mouse at 3 mg/kg, iv by LC-MS/MS analysis; type: ADME, organism-based; settings: in vivo
Canis familiaris = experiment: Oral bioavailability in beagle dog at 10 mg/kg by LC-MS/MS analysis; type: ADME, organism-based, Canis lupus familiaris; settings: in vivo
[4] = target: Cyclin-dependent kinase 8 (Homo sapiens) (UniProt P49336); experiment: Binding affinity to wild-type human partial length CDK8 (M1 to T360 residues) expressed in bacterial expression system assessed as remaining unbound target protein level at 1000 nM by Kinomescan method relative to control
[5] = target: Macrophage colony-stimulating factor 1 receptor (Homo sapiens) (UniProt P07333); experiment: Binding affinity to wild-type human partial length autoinhibited CSF1R (Y538 to S939 residues) expressed in mammalian expression system assessed as remaining unbound target protein level at 1000 nM by Kinomescan method relative to control
[6] = target: Casein kinase I isoform alpha (Homo sapiens) (UniProt P48729); experiment: Binding affinity to wild-type human partial length CSNK1A1 (M1 to L450 residues) expressed in mammalian expression system assessed as remaining unbound target protein level at 1000 nM by Kinomescan method relative to control
Casein kinase I isoform alpha (Homo sapiens), sequence (P48729 2-337 limits assumed): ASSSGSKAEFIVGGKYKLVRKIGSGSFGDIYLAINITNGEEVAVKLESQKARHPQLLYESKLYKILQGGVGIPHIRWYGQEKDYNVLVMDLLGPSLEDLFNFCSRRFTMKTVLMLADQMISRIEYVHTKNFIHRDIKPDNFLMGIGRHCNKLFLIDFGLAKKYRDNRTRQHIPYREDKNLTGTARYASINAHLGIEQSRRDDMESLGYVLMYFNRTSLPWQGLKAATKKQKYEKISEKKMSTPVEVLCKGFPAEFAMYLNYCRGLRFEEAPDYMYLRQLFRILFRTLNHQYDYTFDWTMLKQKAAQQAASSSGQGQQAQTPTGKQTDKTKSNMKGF
How it was run: (§1)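 KINOMEscan competition binding profile across a panel of 468 kinases and mutants, with the inhibitor tested at a single concentration of 1 μM. Binding is reported as percent of control, meaning signal relative to a DMSO control.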

[7] = target: Death-associated protein kinase 1 (Homo sapiens) (UniProt P53355); experiment: Binding affinity to wild-type human partial length DAPK1 (M1 to F296 residues) expressed in bacterial expression system assessed as remaining unbound target protein level at 1000 nM by Kinomescan method relative to control; how it was run: as §1
Death-associated protein kinase 1 (Homo sapiens), sequence (P53355 whole entry, looked up, the tested form may be a part): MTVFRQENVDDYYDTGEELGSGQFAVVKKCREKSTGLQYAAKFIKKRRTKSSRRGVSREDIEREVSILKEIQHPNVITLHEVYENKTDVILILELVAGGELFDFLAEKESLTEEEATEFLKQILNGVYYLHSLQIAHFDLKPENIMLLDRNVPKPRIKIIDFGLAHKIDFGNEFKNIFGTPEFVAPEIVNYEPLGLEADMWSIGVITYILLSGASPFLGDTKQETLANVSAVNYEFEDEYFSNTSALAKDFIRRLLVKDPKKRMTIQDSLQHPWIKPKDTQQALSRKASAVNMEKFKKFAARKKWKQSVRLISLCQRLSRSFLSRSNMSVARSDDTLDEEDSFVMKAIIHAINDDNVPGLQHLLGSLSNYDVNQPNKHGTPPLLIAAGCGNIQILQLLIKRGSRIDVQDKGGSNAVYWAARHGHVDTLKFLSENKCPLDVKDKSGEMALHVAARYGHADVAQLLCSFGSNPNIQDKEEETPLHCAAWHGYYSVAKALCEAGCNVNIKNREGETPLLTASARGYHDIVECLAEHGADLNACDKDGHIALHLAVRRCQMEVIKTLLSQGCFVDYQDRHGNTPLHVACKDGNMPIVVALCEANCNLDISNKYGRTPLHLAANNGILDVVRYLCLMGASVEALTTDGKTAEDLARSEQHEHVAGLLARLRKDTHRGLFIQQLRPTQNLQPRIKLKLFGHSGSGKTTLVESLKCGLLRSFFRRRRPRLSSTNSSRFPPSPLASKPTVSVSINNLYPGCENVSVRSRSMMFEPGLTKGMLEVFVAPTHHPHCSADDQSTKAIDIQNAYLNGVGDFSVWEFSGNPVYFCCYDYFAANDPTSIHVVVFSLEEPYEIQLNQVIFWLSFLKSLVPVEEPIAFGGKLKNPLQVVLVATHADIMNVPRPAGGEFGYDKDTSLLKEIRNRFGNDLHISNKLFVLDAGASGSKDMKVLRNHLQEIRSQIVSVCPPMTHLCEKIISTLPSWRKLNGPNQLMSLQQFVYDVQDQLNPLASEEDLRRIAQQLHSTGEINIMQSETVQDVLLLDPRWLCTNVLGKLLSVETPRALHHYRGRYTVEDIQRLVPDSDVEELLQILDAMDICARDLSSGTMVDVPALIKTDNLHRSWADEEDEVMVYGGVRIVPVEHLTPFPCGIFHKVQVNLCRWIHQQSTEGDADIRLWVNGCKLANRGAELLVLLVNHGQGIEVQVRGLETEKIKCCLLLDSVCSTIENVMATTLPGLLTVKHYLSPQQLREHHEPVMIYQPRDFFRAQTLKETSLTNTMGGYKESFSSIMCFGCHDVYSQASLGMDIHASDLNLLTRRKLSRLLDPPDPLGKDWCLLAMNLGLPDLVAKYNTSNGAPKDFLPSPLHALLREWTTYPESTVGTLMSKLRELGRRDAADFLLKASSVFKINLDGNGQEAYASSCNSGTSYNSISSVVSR

[8] = target: Death-associated protein kinase 3 (Homo sapiens) (UniProt O43293); experiment: Binding affinity to wild-type human partial length DAPK3 (M1 to A277 residues) expressed in bacterial expression system assessed as remaining unbound target protein level at 1000 nM by Kinomescan method relative to control
How it was run: (§2)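 KINOMEscan binding panel of 468 kinases/mutants. Inhibitor was tested at a single concentration of 1 μM. Binding is reported as percent of control, defined relative to a DMSO control.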

[9] = target: Ephrin type-A receptor 4 (Homo sapiens) (UniProt P54764); experiment: Binding affinity to wild-type human partial length EPHA4 (T601 to R897 residues) expressed in bacterial expression system assessed as remaining unbound target protein level at 1000 nM by Kinomescan method relative to control
Ephrin type-A receptor 4 (Homo sapiens), sequence (P54764 whole entry, the tested form may be a part): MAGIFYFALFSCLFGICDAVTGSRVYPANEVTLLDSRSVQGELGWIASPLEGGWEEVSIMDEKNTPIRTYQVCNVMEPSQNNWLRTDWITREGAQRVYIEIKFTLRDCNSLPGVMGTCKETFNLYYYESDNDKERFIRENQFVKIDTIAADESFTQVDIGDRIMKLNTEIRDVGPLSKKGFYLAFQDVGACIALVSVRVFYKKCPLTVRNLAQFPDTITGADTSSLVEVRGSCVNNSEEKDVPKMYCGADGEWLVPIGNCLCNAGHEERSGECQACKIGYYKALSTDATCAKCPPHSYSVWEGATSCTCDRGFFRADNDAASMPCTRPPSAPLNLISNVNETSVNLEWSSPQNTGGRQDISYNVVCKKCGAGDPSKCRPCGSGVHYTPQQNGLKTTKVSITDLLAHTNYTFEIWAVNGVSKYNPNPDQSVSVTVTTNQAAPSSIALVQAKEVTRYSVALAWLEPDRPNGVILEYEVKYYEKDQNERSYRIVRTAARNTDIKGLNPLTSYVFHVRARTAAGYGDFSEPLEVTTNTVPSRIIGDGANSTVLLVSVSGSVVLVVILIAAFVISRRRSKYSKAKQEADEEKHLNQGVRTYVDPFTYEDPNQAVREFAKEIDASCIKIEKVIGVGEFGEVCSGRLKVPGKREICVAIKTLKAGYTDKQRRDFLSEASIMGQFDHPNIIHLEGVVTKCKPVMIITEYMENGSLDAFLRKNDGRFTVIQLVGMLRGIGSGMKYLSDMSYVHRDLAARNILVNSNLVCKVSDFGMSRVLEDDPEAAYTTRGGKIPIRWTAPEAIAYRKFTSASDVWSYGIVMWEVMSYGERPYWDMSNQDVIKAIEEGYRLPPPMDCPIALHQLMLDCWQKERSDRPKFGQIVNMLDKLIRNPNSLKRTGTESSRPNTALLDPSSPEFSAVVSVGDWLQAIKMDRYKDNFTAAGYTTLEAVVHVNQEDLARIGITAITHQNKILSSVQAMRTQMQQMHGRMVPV

[10] = target: Receptor tyrosine-protein kinase erbB-4 (Homo sapiens) (UniProt Q15303); experiment: Binding affinity to wild-type human partial length ERBB4 (L690 to K994 residues) expressed in bacterial expression system assessed as remaining unbound target protein level at 1000 nM by Kinomescan method relative to control
Receptor tyrosine-protein kinase erbB-4 (Homo sapiens), sequence (Q15303 whole entry, the tested form may be a part): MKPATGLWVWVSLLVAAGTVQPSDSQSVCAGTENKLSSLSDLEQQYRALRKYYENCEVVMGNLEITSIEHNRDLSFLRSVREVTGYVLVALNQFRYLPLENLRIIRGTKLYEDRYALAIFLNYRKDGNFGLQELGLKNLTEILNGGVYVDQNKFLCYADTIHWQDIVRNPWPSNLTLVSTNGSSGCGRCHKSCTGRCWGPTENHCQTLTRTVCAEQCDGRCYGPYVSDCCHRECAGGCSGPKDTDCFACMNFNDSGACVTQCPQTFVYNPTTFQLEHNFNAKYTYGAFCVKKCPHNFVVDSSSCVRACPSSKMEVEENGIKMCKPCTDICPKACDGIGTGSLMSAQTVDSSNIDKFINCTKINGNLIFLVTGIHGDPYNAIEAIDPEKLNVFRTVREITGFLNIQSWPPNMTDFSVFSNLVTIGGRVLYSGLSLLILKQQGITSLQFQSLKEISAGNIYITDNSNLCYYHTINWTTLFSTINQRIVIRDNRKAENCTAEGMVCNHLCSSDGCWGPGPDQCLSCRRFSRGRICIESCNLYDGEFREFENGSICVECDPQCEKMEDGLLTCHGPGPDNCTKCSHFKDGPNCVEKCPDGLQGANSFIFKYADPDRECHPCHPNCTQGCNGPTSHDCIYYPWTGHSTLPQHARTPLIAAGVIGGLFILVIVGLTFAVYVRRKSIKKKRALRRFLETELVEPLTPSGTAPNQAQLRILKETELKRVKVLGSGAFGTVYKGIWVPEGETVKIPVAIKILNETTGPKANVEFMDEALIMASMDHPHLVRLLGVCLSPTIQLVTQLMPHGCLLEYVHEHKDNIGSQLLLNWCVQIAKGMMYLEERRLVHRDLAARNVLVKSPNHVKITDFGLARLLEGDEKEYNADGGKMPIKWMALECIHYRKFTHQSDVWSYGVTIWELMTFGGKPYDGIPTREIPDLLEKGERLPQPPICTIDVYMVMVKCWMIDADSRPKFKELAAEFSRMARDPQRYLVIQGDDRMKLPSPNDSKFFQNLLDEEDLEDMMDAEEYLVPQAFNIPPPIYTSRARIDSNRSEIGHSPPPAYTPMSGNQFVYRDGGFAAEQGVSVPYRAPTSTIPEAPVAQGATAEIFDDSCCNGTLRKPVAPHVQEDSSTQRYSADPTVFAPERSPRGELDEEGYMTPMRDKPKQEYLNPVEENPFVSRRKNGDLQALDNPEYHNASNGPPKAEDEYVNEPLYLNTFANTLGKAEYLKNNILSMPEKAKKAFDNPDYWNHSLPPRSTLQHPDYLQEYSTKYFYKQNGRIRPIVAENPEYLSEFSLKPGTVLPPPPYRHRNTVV

[11] = target: Fibroblast growth factor receptor 1 (Homo sapiens) (UniProt P11362); experiment: Binding affinity to wild-type human partial length FGFR1 (P357 to V669 residues) expressed in bacterial expression system assessed as remaining unbound target protein level at 1000 nM by Kinomescan method relative to control; how it was run: as §2
[12] = target: Receptor-type tyrosine-protein kinase FLT3 (Homo sapiens) (UniProt P36888); experiment: Binding affinity to wild-type human partial length FLT3 (V592 to Y969 residues) expressed in bacterial expression system assessed as remaining unbound target protein level at 1000 nM by Kinomescan method relative to control
[13] = target: Homeodomain-interacting protein kinase 3 (Homo sapiens) (UniProt Q9H422); experiment: Binding affinity to wild-type human partial length HIPK3 (M153 to N562 residues) expressed in mammalian expression system assessed as remaining unbound target protein level at 1000 nM by Kinomescan method relative to control; how it was run: as §2
[14] = target: Serine/threonine-protein kinase PAK 1 (Homo sapiens) (UniProt Q13153); experiment: Binding affinity to wild-type human partial length PAK1 (S149 to H545 residues) expressed in bacterial expression system assessed as remaining unbound target protein level at 1000 nM by Kinomescan method relative to control
[15] = target: Platelet-derived growth factor receptor beta (Homo sapiens) (UniProt P09619); experiment: Binding affinity to wild-type human partial length PDGFRB (V582 to Y1009 residues) expressed in bacterial expression system assessed as remaining unbound target protein level at 1000 nM by Kinomescan method relative to control; how it was run: as §2
[16] = target: Ribosomal protein S6 kinase alpha-5 (Homo sapiens) (UniProt O75582); experiment: Binding affinity to wild-type human partial length C-terminal RPS6KA5 kinase domain 2 (V390 to T718 residues) expressed in bacterial expression system assessed as remaining unbound target protein level at 1000 nM by Kinomescan method relative to control
How it was run: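 Profiled in a KINOMEscan binding panel with the inhibitor at a single concentration of 1 μM. Binding to each kinase was read out as percent of control, relative to a DMSO control. Strong binders were defined as those with a percent control value below 1.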

[17] = target: Proto-oncogene tyrosine-protein kinase Src (Homo sapiens) (UniProt P12931); experiment: Binding affinity to wild-type human partial length SRC (L240 to L536 residues) expressed in bacterial expression system assessed as remaining unbound target protein level at 1000 nM by Kinomescan method relative to control
[18] = target: Serine/threonine-protein kinase 16 (Homo sapiens) (UniProt O75716); experiment: Binding affinity to wild-type human partial length STK16 (G11 to I305 residues) expressed in bacterial expression system assessed as remaining unbound target protein level at 1000 nM by Kinomescan method relative to control
Serine/threonine-protein kinase 16 (Homo sapiens), sequence (O75716 whole entry, the tested form may be a part): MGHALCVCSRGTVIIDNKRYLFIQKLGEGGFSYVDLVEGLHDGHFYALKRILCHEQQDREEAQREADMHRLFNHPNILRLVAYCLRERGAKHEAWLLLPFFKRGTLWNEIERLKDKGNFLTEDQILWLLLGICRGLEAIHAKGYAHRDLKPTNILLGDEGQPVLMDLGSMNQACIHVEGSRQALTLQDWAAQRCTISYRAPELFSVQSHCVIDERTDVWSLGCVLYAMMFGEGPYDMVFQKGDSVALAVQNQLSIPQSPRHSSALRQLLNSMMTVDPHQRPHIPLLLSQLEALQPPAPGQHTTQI

[19] = target: Tyrosine-protein kinase receptor Tie-1 (Homo sapiens) (UniProt P35590); experiment: Binding affinity to wild-type human partial length TIE1 (T819 to A1138 residues) expressed in bacterial expression system assessed as remaining unbound target protein level at 1000 nM by Kinomescan method relative to control
[20] = target: Tyrosine-protein kinase TXK (Homo sapiens) (UniProt P42681); experiment: Binding affinity to wild-type human partial length TXK (L238 to W527 residues) expressed in bacterial expression system assessed as remaining unbound target protein level at 1000 nM by Kinomescan method relative to control
[21] = target: Tyrosine-protein kinase receptor TYRO3 (Homo sapiens) (UniProt Q06418); experiment: Binding affinity to wild-type human partial length TYRO3 (S497 to T814 residues) expressed in bacterial expression system assessed as remaining unbound target protein level at 1000 nM by Kinomescan method relative to control
[22] = target: Cyclin-Y/Cyclin-dependent kinase 16 (Homo sapiens, UniProt Q00536); experiment: Inhibition of recombinant GST-tagged inactive state of human CDK16 (108 to end residues)/cyclin Y (2 to end residues); type: protein-complex assay

T1 sequence (P50750 whole entry, the tested form may be a part): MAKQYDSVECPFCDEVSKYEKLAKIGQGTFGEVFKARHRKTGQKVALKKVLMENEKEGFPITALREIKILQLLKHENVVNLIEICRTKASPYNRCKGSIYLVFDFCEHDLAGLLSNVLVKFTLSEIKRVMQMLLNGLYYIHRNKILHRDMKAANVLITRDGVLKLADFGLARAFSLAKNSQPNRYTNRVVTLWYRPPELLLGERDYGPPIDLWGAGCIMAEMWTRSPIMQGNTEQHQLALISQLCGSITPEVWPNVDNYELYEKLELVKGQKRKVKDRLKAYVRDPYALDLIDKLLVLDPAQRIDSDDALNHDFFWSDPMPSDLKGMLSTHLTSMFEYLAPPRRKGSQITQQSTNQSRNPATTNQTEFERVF

**Q.** Which results are given for `COCCN[C@H]1CC[C@H](Nc2cc(-c3csc(NCC4(C#N)CCOCC4)n3)c(Cl)cn2)CC1`?
**A.** inhibition [1]: inactive; EC50 [2]: < 0.1 µM; inhibition [2]: Dose-dependent effect; Activity (HL-60): Dose-dependent effect; Tmax [3]: 4.98 min; F (Canis familiaris): 39.15%; Activity [4]: 100%; Activity [5]: 90%; Activity [6]: 99%; Activity [7]: 80%; Activity [8]: 63%; Activity [9]: 96%; Activity [10]: 85%; Activity [11]: 95%; Activity [12]: 89%; Activity [13]: 86%; Activity [14]: 100%; Activity [15]: 91%; Activity [16]: 76%; Activity [17]: 89%; Activity [18]: 76%; Activity [19]: 80%; Activity [20]: 90%; Activity [21]: 68%; IC50 [22]: 0.292 µM
